# From ChEMBL document CHEMBL1127751, “Novel Asp32-replacement tetrapeptide analogues as potent and selective CCK-A agonists” (J Med Chem, 1994)
# pIC50: −log10 of the molar value. Starred links: 1 amine or outer side, 2 acyl side, 3 side chain; linkers in the order of their positions; H or OH if unused. Non-standard residues stand in square brackets, D forms with d. Residues, ends and D or L forms follow the SMILES beside them. Groups on a side chain read outwards from the residue. ξ: configuration not given here. *: point of attachment. NMeF = CN[C@@H](Cc1ccccc1)C(=O)O; ξW = NC(Cc1c[nH]c2ccccc12)C(=O)O; NH(2-Me-phenyl) = Cc1ccccc1N*; ξNMeF = CNC(Cc1ccccc1)C(=O)O; β3hP = O=C(O)C[C@@H]1CCCN1; ξF = NC(Cc1ccccc1)C(=O)O; Boc = CC(C)(C)OC(=O)*; CO = O=C([*:1])[*:2]; Sar = CNCC(=O)O
# Key:
# [1] = biological target: T1, Cholecystokinin receptor type A (Cavia porcellus) (UniProt Q63931); assay: Percent response in PI hydrolysis relative to maximal response elicited by CCK-8 in guinea pig at 10e-6 M
# T1 sequence (whole entry): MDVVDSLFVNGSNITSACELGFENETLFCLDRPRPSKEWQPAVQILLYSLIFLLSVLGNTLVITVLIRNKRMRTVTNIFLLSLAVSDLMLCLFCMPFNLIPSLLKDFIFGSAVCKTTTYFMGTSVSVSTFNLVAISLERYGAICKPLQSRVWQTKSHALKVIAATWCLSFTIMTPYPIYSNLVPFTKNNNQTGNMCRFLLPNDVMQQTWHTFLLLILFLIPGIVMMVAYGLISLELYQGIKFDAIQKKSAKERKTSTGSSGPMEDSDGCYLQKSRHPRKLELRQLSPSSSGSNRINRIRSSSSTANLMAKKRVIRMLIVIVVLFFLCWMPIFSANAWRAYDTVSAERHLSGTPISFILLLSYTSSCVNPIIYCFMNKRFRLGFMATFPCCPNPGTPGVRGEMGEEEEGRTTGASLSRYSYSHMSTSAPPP
# [2] = tested on: Cholecystokinin receptor type B (Cavia porcellus); assay: Percent inhibition of specific [125I]Bolton-Hunter CCK-8 binding in guinea pig cortex at 10e-6 M
# [3] = biological target: T2, Cholecystokinin receptor type A (Cavia porcellus, UniProt Q63931); assay: Concentration that inhibited 50% of specific binding of [125I]Bolton-Hunter CCK-8 binding in guinea pig pancreas
# T2 sequence (Q63931 whole entry): T1 sequence (whole entry)
# Rattus norvegicus = species: Rattus norvegicus; assay: Dose required to reduce food intake by 50% in rats; format: functional
# How it was run: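 Rats dosed intraperitoneally in nmol/kg, with 7–8 animals per group in each experiment. Food intake was compared with vehicle controls. The dose reducing intake by 50% was calculated from the dose–response data and reported with an interval.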
Compound,PI hydrolysis [1] [%],inhibition [2] [%],pIC50 [3],ED50 (Rattus norvegicus) [µmol/kg]
Cc1ccccc1NC(=O)NCCCC[C@H](NC(=O)C(Cc1c[nH]c2ccccc12)NC(=O)OC(C)(C)C)C(=O)NCCCCC(=O)N(C)C(Cc1ccccc1)C(N)=O (stereo not given in full),7,7,5.93,
Cc1ccccc1NC(=O)NCCCC[C@H](NC(=O)C(Cc1c[nH]c2ccccc12)NC(=O)OC(C)(C)C)C(=O)N1CCC[C@H]1CC(=O)NC(Cc1ccccc1)C(N)=O (stereo partly drawn) (Boc-[ξW]K([CO-NH(2-Me-phenyl)])[β3hP][ξF]-NH2),68,,6.62,
Cc1ccccc1NC(=O)NCCCC[C@H](NC(=O)[C@H](Cc1c[nH]c2ccccc12)NC(=O)OC(C)(C)C)C(=O)NCC(=O)N[C@@H](Cc1ccccc1)C(N)=O (Boc-WK([CO-NH(2-Me-phenyl)])GF-NH2),,,6.04,
Cc1ccccc1NC(=O)NCCCC[C@H](NC(=O)C(Cc1c[nH]c2ccccc12)NC(=O)OC(C)(C)C)C(=O)N(C)CCCC(=O)NC(Cc1ccccc1)C(N)=O (stereo not given in full),8,11,6.41,
Cc1ccccc1NC(=O)NCCCC[C@H](NC(=O)C(Cc1c[nH]c2ccccc12)NC(=O)OC(C)(C)C)C(=O)N(C)CC(=O)N(C)C(Cc1ccccc1)C(N)=O (stereo not given in full) (Boc-[ξW]K([CO-NH(2-Me-phenyl)])[Sar][ξNMeF]-NH2),33,,,
Cc1ccccc1NC(=O)NCCCC[C@H](NC(=O)C(Cc1c[nH]c2ccccc12)NC(=O)OC(C)(C)C)C(=O)NCCCC(=O)NC(Cc1ccccc1)C(N)=O (stereo not given in full),9,11,6.13,
Cc1ccccc1NC(=O)NCCCC[C@H](NC(=O)C(Cc1c[nH]c2ccccc12)NC(=O)OC(C)(C)C)C(=O)N(C)CC(=O)NC(Cc1ccccc1)C(N)=O (stereo not given in full) (Boc-[ξW]K([CO-NH(2-Me-phenyl)])[Sar][ξF]-NH2),24,5,,
Cc1ccccc1NC(=O)NCCCC[C@H](NC(=O)C(Cc1c[nH]c2ccccc12)NC(=O)OC(C)(C)C)C(=O)NCC(=O)NC(Cc1ccccc1)C(N)=O (stereo not given in full) (Boc-[ξW]K([CO-NH(2-Me-phenyl)])G[ξF]-NH2),17,14,,
Cc1ccccc1NC(=O)NCCCC[C@H](NC(=O)[C@H](Cc1c[nH]c2ccccc12)NC(=O)OC(C)(C)C)C(=O)N(C)CC(=O)N[C@@H](Cc1ccccc1)C(N)=O (Boc-WK([CO-NH(2-Me-phenyl)])[Sar]F-NH2),,,6.58,
Cc1ccccc1NC(=O)NCCCC[C@H](NC(=O)C(Cc1c[nH]c2ccccc12)NC(=O)OC(C)(C)C)C(=O)NCCCCC(=O)NC(Cc1ccccc1)C(N)=O (stereo not given in full),2,,5.74,
Cc1ccccc1NC(=O)NCCCC[C@H](NC(=O)C(Cc1c[nH]c2ccccc12)NC(=O)OC(C)(C)C)C(=O)NCC(=O)N(C)C(Cc1ccccc1)C(N)=O (stereo not given in full) (Boc-[ξW]K([CO-NH(2-Me-phenyl)])G[ξNMeF]-NH2),28,0,,
Cc1ccccc1NC(=O)NCCCC[C@H](NC(=O)C(Cc1c[nH]c2ccccc12)NC(=O)OC(C)(C)C)C(=O)NCCCCCC(=O)N(C)C(Cc1ccccc1)C(N)=O (stereo not given in full),4,,5.88,
Cc1ccccc1NC(=O)NCCCC[C@H](NC(=O)C(Cc1c[nH]c2ccccc12)NC(=O)OC(C)(C)C)C(=O)N1CCC(=O)N(C(Cc2ccccc2)C(N)=O)CC1 (stereo not given in full),1,8,6.12,
Cc1ccccc1NC(=O)NCCCC[C@H](NC(=O)C(Cc1c[nH]c2ccccc12)NC(=O)OC(C)(C)C)C(=O)NCCCCCC(=O)NC(Cc1ccccc1)C(N)=O (stereo not given in full),5,6,5.92,

# Continued by rising pIC50 [3], values first:
PI hydrolysis [1] [%],inhibition [2] [%],pIC50 [3],Compound,ED50 (Rattus norvegicus) [µmol/kg]
,,6.85,Cc1ccccc1NC(=O)NCCCC[C@H](NC(=O)[C@H](Cc1c[nH]c2ccccc12)NC(=O)OC(C)(C)C)C(=O)NCC(=O)N(C)[C@@H](Cc1ccccc1)C(N)=O (Boc-WK([CO-NH(2-Me-phenyl)])G[NMeF]-NH2),
16,,6.90,Cc1ccccc1NC(=O)NCCCC[C@H](NC(=O)C(Cc1c[nH]c2ccccc12)NC(=O)OC(C)(C)C)C(=O)NCCC(=O)NC(Cc1ccccc1)C(N)=O (stereo not given in full),
,,7.08,Cc1ccccc1NC(=O)NCCCC[C@H](NC(=O)[C@H](Cc1c[nH]c2ccccc12)NC(=O)OC(C)(C)C)C(=O)N(C)CC(=O)N(C)[C@@H](Cc1ccccc1)C(N)=O (Boc-WK([CO-NH(2-Me-phenyl)])[Sar][NMeF]-NH2),
61,14,7.21,Cc1ccccc1NC(=O)NCCCC[C@H](NC(=O)C(Cc1c[nH]c2ccccc12)NC(=O)OC(C)(C)C)C(=O)N(C)CCC(=O)NC(Cc1ccccc1)C(N)=O (stereo not given in full),
47,9,7.57,Cc1ccccc1NC(=O)NCCCC[C@H](NC(=O)C(Cc1c[nH]c2ccccc12)NC(=O)OC(C)(C)C)C(=O)NCCC(=O)N(C)C(Cc1ccccc1)C(N)=O (stereo not given in full),
67,11,7.57,Cc1ccccc1NC(=O)NCCCC[C@H](NC(=O)C(Cc1c[nH]c2ccccc12)NC(=O)OC(C)(C)C)C(=O)NCCCC(=O)N(C)C(Cc1ccccc1)C(N)=O (stereo not given in full),
64,4,7.72,Cc1ccccc1NC(=O)NCCCC[C@H](NC(=O)C(Cc1c[nH]c2ccccc12)NC(=O)OC(C)(C)C)C(=O)N(C)CCCC(=O)N(C)C(Cc1ccccc1)C(N)=O (stereo not given in full),
92,13,7.77,Cc1ccccc1NC(=O)NCCCC[C@H](NC(=O)C(Cc1c[nH]c2ccccc12)NC(=O)OC(C)(C)C)C(=O)N1CCC[C@H]1CC(=O)N(C)C(Cc1ccccc1)C(N)=O (stereo partly drawn) (Boc-[ξW]K([CO-NH(2-Me-phenyl)])[β3hP][ξNMeF]-NH2),
89,39,7.80,Cc1ccccc1NC(=O)NCCCC[C@H](NC(=O)C(Cc1c[nH]c2ccccc12)NC(=O)OC(C)(C)C)C(=O)N[C@@H]1CC(=O)N([C@@H](Cc2ccccc2)C(N)=O)C1 (stereo not given in full),0.03
36,,8.15,Cc1ccccc1NC(=O)NCCCC[C@H](NC(=O)C(Cc1c[nH]c2ccccc12)NC(=O)OC(C)(C)C)C(=O)N(C)CCC(=O)N(C)C(Cc1ccccc1)C(N)=O (stereo not given in full),
